Results: publication PMC3582033 (Cell, 2011)

Tests used:
[1] = system: Gsc, Mixl1, Smad7, Skil, SerpinE1, Lefty1 expression in mESCs; assay: qRT-PCR of activin/nodal target genes in mESCs / embryoid bodies; format: cell-based, mouse
Summary of the method: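 E14Tg2a.IV mESCs were kept feeder-free with LIF; Trim33-null lines were kept on MEFs. Variants were Trim33 knockdown by lentiviral shRNA, Smad2/3-depleted, Smad4-null, or reconstituted with TRIM33 constructs. Embryoid bodies formed for 2.5 days, then received activin A (50 ng/ml) or SB431542 (10 μM) for 2 h. Total RNA went to qRT-PCR. Mean ± S.D. of quadruplicates, three independent experiments.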

TRIM33 PHD-Bromo = target: T1, TRIM33 PHD-Bromo (Homo sapiens, UniProt Q9UPN9); assay: ITC binding of H3; conditions: versus H3(1-28) (KD=0.46 μM)
T1 sequence (Q9UPN9 882-1087 limits assumed): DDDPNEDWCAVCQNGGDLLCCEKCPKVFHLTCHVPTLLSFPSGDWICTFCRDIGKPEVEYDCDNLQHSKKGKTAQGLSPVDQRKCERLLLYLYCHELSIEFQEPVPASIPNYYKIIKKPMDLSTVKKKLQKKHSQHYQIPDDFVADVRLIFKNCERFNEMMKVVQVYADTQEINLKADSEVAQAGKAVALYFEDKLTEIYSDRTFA

[2] = system: MDA-MB-231 breast carcinoma cells; assay: TGF-β gene responses in MDA-MB-231; format: cell-based, human; conditions: qRT-PCR, MDA-MB-231, TRIM33 depletion
MDA-MB-231 cells = assay: Luciferase reporter, repeats of Smad binding element; format: cell-based, human; conditions: SBE repeats
HaCaT keratinocytes [3] = assay: TGF-β gene responses in HaCaT; format: cell-based, human; conditions: qRT-PCR
HaCaT cells = assay: Luciferase reporter, SERPINE1; format: cell-based, human; conditions: SERPINE1 (PAI1) element
HaCaT keratinocytes [4] = conditions: and our unpublished work, ref Gomis et al., 2006; cited from earlier work
[5] = system: MDA-MB-231 breast carcinoma cells; conditions: and our unpublished work, ref Gomis et al., 2006; cited from earlier work
[6] = system: RNA Pol II at Gsc and Mixl1 promoters; assay: ChIP of RNA Pol II at Gsc and Mixl1 promoters; format: cell-based, mouse; conditions: Gsc -0.1 kb, Mixl1 -0.2 kb, EBs day 2.5, activin 2 h
Summary of the method: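 Mouse ESC embryoid bodies at day 2.5 (wild type or Trim33-null) received activin or SB431542 for 2 h. ChIP used anti-RNA Pol II. qRT-PCR read Gsc −0.1 kb and Mixl1 −0.2 kb as percent of input. Mean ± S.D. of quadruplicates, two independent experiments.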

[7] = system: HP1γ at Gsc and Mixl1 promoters; assay: ChIP of HP1γ at Gsc and Mixl1 promoters; format: cell-based, mouse; conditions: wild type and Trim33-null EBs day 2.5, activin 2 h
Summary of the method: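 Mouse E14Tg2a.IV ESCs (feeder-free, LIF) and Trim33-null ESCs (C57Bl/6J, on MEFs) formed EBs for 2.5 days, then got activin or SB for 2 h. HP1γ or no-antibody ChIP used a kit. Absolute qPCR covered Gsc −2.3 kb and Mixl1 −0.2/−0.5 kb, as % input. Mean ± S.D. of quadruplicates.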

[8] = system: Smad4 at Gsc and Mixl1 promoters; assay: ChIP of Smad4 at Gsc / Mixl1 promoters; format: cell-based, mouse; conditions: EBs day 2.5, activin 2 h
Summary of the method: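 Wild-type, shRNA Trim33-depleted or TRIM33-reconstituted mESCs formed EBs for 2.5 days, then 2 h with activin A (50 ng/ml) or SB431542 (10 μM). Cells were crosslinked in 1% formaldehyde at 37 °C for 10 min and quenched in 0.125 M glycine. Anti-Smad4 ChIP was read by absolute qPCR of Gsc (−0.4 kb) and Mixl1 (−0.5/−0.2 kb) as % input. Mean ± S.D. of quadruplicates, three experiments.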

[9] = system: histone H3 modified residues at Gsc and Mixl1 promoters; assay: ChIP of histone H3 marks at Gsc and Mixl1 promoters; format: cell-based, mouse; conditions: activin
Summary of the method: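 Histone-mark ChIP used day-2.5 mESC embryoid bodies treated with activin A (50 ng/ml) or SB431542 (10 μM). Cells were fixed with 1% formaldehyde (37 °C, 10 min) and quenched with glycine. Antibodies recognised modified H3 residues; protein A/G beads alone served as negative controls. Mono-nucleosome templates came from micrococcal nuclease digestion. Absolute qRT-PCR, percent of input. Mean ± S.D. of quadruplicates, ≥3 experiments.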

[10] = system: TRIM33-Smad2/3 complex in mESCs; assay: Smad2/3 co-immunoprecipitation, TRIM33-Smad2/3 complex formation; format: cell-based, mouse
[11] = system: TRIM33 at Gsc and Mixl1 promoters; assay: ChIP of TRIM33 at Gsc / Mixl1 promoters; format: cell-based, mouse
Summary of the method: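 EBs (day 2.5) came from wild-type, Trim33-depleted, Smad2/3-depleted or Smad4-null mESCs. They were given activin A (50 ng/ml) or SB431542 (10 μM) for 2 h. Formaldehyde crosslinking (1%, 37 °C, 10 min) was quenched with glycine. Anti-TRIM33 ChIP used a kit, with absolute qPCR of Gsc/Mixl1 promoter regions reported as % input. Mean ± S.D. of quadruplicates, at least three experiments.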

[12] = system: Smad4-Smad2/3 complex in mESCs; assay: Smad2/3 co-immunoprecipitation, Smad4-Smad2/3 complex formation; format: cell-based, mouse
[13] = system: activin responsive genes in EBs; assay: Genome-wide transcriptomic analysis; format: cell-based, mouse; conditions: >3 fold change

## NC(=O)c1ccc(-c2nc(-c3ccc4c(c3)OCO4)c(-c3ccccn3)[nH]2)cc1 [SB431542, reference compound]
[1]; mESC EBs, SB431542 10 μM
  sensitivity of endogenous nodal-like factor responses to SB431542: SB431542-sensitive

## H3(1-28) acetylation of K18: H3(1-28) with acetylation of K18
TRIM33 PHD-Bromo
  enhancement of binding relative to H3(1-28): 2.3 fold

## TGF-β
[2]
  TGF-β response of SMAD7, SKIL and SERPINE1 on TRIM33 depletion: did not significantly alter the TGF-β response
MDA-MB-231 cells
  reporter response on TRIM33 depletion: increased the activity of these constructs
HaCaT keratinocytes [3]
  TGF-β response of SMAD7, SKIL and SERPINE1 on TRIM33 depletion: did not significantly alter the TGF-β response
HaCaT cells
  reporter response on TRIM33 depletion: increased the activity of these constructs
HaCaT keratinocytes [4]
  most TGF-β responses on RNAi depletion of Smad2/3 and Smad4 or TRIM33: inhibited by RNAi-mediated depletion of Smad2/3 and Smad4, but not by depletion of TRIM33
[5]
  most TGF-β responses on RNAi depletion of Smad2/3 and Smad4 or TRIM33: inhibited by RNAi-mediated depletion of Smad2/3 and Smad4, but not by depletion of TRIM33

## activin: recombinant activin A (R&D Systems), ligand sharing receptors with nodal
[6]
  level of Pol II binding to initiator region: increase in the level of Pol II binding
[7]
  HP1γ binding to TRIM33 target regions: inhibited by activin addition in a TRIM33-dependent manner
[8]
  Smad4 ChIP binding, Gsc: Activin-dependent binding of Smad4 occurred only at the ARE
[9]; TRIM33 binding regions and throughout Gsc and Mixl1 promoters
  level of H3K18ac: rapid, marked increase in the level of H3K18ac
[9]
  levels of H3K14ac and H3K23ac: increased by activin
[9]; throughout these regions of Gsc and Mixl1 promoters
  level of H3K9me3: did not affect the level of H3K9me3
[10]; Smad4-null mESCs
  formation of TRIM33-Smad2/3 complex, Smad4 requirement: did not require Smad4
[10]; mESCs, activin A 50 ng/ml
  t1/2 of TRIM33-Smad2/3 complex formation: ~30 min
[11]; EBs day 2.5, activin 2 h
  TRIM33 ChIP binding, Mixl1: Activin-dependent binding of TRIM33 occurred near the Mixl1 ARE
[11]; depletion of Smad2/3
  activin-dependent TRIM33 binding on Smad2/3 depletion, Mixl1: inhibited the activin-dependent binding of TRIM33
[11]; wild-type versus Smad4-null ESCs
  activin-induced TRIM33 binding, effect of Smad4: enhanced the activin-induced binding of TRIM33 to its sites
[12]; TRIM33 shRNA or knock-out mESCs
  formation of Smad4-Smad2/3 complex on TRIM33 depletion: did not inhibit the formation of the Smad4-Smad2/3 complex
[12]; mESCs, activin A 50 ng/ml
  t1/2 of Smad4-Smad2/3 complex formation: ~30 min
[13]; p<0.05
  total activin gene responses: 407 responses
[13]; p<0.05, of 407 responses
  activin gene responses requiring both Smad4 and TRIM33: 333 responses
[1]; Cripto/cryptic-depleted cells
  responsiveness to activin: remained responsive to activin
[1]; RNAi-mediated depletion of TRIM33, EB 2.5 days, activin 2 h
  induction of Gsc, Mixl1, Smad7: strongly blunted the induction of Gsc and Mixl1 but not that of Smad7
[1]; Smad4-null or Smad2/3-depleted mESCs, EB 2.5 days, 2 h
  Gsc, Mixl1 and Smad7 responses to added activin: lacked Gsc, Mixl1 and Smad7 responses
[1]; TRIM33-depleted cells reconstituted with shRNA-insensitive TRIM33 vector
  Gsc and Mixl1 responses: restored the Gsc and Mixl1 responses
[1]; Trim33-null ESC lines, activin
  expression of Smad7, Skil and SerpinE1: stimulated the expression of the common Smad2/3 target genes
[1]; Trim33-null mESCs, Smad4-null mESCs depleted of TRIM33
  Lefty1 induction by activin: blunted
[1]; two independent Trim33-null ESC lines, activin
  expression of Gsc and Mixl1: failed to stimulate the expression of Gsc and Mixl1
